Results from ChEMBL document CHEMBL3616437, “Thiazole compounds with activity against Cryptococcus gattii and Cryptococcus neoformans in vitro” (Eur J Med Chem, 2015).
Activity calls are given as the source filed them. The calls are words filed in the database; no cut-off is given here.

Columns and labels:
[1] = tested on: Cryptococcus neoformans; assay: Ratio of compound MIC for Cryptococcus neoformans CN31 in presence of fluconazole to compound MIC for Cryptococcus neoformans CN31 in absence of fluconazole by checkerboard microtiter test; format: functional
Outline: (§1)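 Checkerboard microdilution: eight two-fold dilutions of test compound (0.11 to 15.6 µM) crossed with amphotericin B (0.025 to 3.9 µM, in DMSO) or fluconazole (0.48 to 62.5 µM, in water). Inoculum per CLSI M27-A3 in RPMI-MOPS pH 7.0, 1-5 x10^3 cells/mL. Growth 48 to 72 h. Effective MIC is the combination concentration giving complete inhibition. FICs derived from MICs in combination versus alone.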

[2] = tested on: Cryptococcus gattii species complex; assay: Antifungal activity against Cryptococcus gattii 135L/03 assessed as reduction in cell viability at 1.9 uM after 6 to 72 hrs by MTT assay; format: functional, Cryptococcus bacillisporus
[3] = tested on: Cryptococcus gattii species complex; assay: Ratio of compound MIC for Cryptococcus gattii 547/OTTI-97-PI-10 in presence of fluconazole to compound MIC for Cryptococcus gattii 547/OTTI-97-PI-10 in absence of fluconazole by checkerboard microtiter test; format: functional, Cryptococcus bacillisporus; outline: as §1
[4] = tested on: Cryptococcus neoformans; assay: Ratio of compound MIC for Cryptococcus neoformans LMM820 in presence of fluconazole to compound MIC for Cryptococcus neoformans LMM820 in absence of fluconazole by checkerboard microtiter test; format: functional; outline: as §1
[5] = tested on: Cryptococcus gattii species complex; assay: Ratio of compound MIC for Cryptococcus gattii 196L/03 in presence of amphotericin B to compound MIC for Cryptococcus gattii 196L/03 in absence of amphotericin B by checkerboard microtiter test; format: functional, Cryptococcus bacillisporus; outline: as §1
[6] = tested on: Cryptococcus neoformans; assay: Ratio of compound MIC for Cryptococcus neoformans 28JF in presence of amphotericin B to compound MIC for Cryptococcus neoformans 28JF in absence of amphotericin B by checkerboard microtiter test; format: functional; outline: as §1
[7] = tested on: Cryptococcus neoformans; assay: Ratio of compound MIC for Cryptococcus neoformans ATCC 62066 in presence of amphotericin B to compound MIC for Cryptococcus neoformans ATCC 62066 in absence of amphotericin B by checkerboard microtiter test; format: functional; outline: as §1
[8] = tested on: Cryptococcus gattii species complex; assay: Ratio of compound MIC for Cryptococcus gattii LMM818 in presence of fluconazole to compound MIC for Cryptococcus gattii LMM818 in absence of fluconazole by checkerboard microtiter test; format: functional, Cryptococcus bacillisporus; outline: as §1
[9] = tested on: Cryptococcus gattii species complex; assay: Ratio of compound MIC for Cryptococcus gattii L28/02 in presence of amphotericin B to compound MIC for Cryptococcus gattii L28/02 in absence of amphotericin B by checkerboard microtiter test; format: functional, Cryptococcus bacillisporus; outline: as §1
[10] = tested on: Cryptococcus neoformans; assay: Ratio of compound MIC for Cryptococcus neoformans VM-MCMMPI in presence of amphotericin B to compound MIC for Cryptococcus neoformans VM-MCMMPI in absence of amphotericin B by checkerboard microtiter test; format: functional; outline: as §1
[11] = tested on: Cryptococcus gattii species complex; assay: Antifungal activity against Cryptococcus gattii L27/01 assessed as reduction in cell viability at 1.9 uM after 6 to 72 hrs by MTT assay; format: functional, Cryptococcus bacillisporus
[12] = Selectivity index, ratio of IC50 for African green monkey Vero cells to MIC for Cryptococcus gattii ATCC 24065; format: toxicity, cell-based
[13] = tested on: Cryptococcus bacillisporus; assay: Ratio of compound MIC for Cryptococcus gattii ATCC 32608 in presence of fluconazole to compound MIC for Cryptococcus gattii ATCC 32608 in absence of fluconazole by checkerboard microtiter test; format: functional; outline: as §1
[14] = tested on: Cryptococcus neoformans; assay: Ratio of compound MIC for Cryptococcus neoformans 27JF in presence of amphotericin B to compound MIC for Cryptococcus neoformans 27JF in absence of amphotericin B by checkerboard microtiter test; format: functional; outline: as §1
[15] = tested on: Cryptococcus gattii species complex; assay: Ratio of compound MIC for Cryptococcus gattii L24/01 in presence of fluconazole to compound MIC for Cryptococcus gattii L24/01 in absence of fluconazole by checkerboard microtiter test; format: functional, Cryptococcus bacillisporus; outline: as §1
[16] = tested on: Cryptococcus gattii species complex; assay: Ratio of compound MIC for Cryptococcus gattii 196L/03 in presence of fluconazole to compound MIC for Cryptococcus gattii 196L/03 in absence of fluconazole by checkerboard microtiter test; format: functional, Cryptococcus bacillisporus; outline: as §1
[17] = tested on: Cryptococcus neoformans; assay: Ratio of compound MIC for Cryptococcus neoformans F10 in presence of fluconazole to compound MIC for Cryptococcus neoformans F10 in absence of fluconazole by checkerboard microtiter test; format: functional; outline: as §1
[18] = tested on: Cryptococcus gattii species complex; assay: Antifungal activity against Cryptococcus gattii L27/01 assessed as reduction in ergosterol content at MIC after 24 hrs by spectrophotometric analysis; format: functional, organism-based; conditions: Cryptococcus bacillisporus
Outline: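 Pellet washed and weighed, then saponified in 25% ethanolic KOH at 85°C for 1 h. Extracted with water and n-heptane, read at 282 and 230 nm. Ergosterol taken from a standard curve and expressed as % of growth control.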

[19] = tested on: Cryptococcus neoformans; assay: Ratio of compound MIC for Cryptococcus neoformans 96806 in presence of fluconazole to compound MIC for Cryptococcus neoformans 96806 in absence of fluconazole by checkerboard microtiter test; format: functional; outline: as §1
[20] = tested on: Cryptococcus neoformans; assay: Ratio of compound MIC for Cryptococcus neoformans ATCC 62066 in presence of fluconazole to compound MIC for Cryptococcus neoformans ATCC 62066 in absence of fluconazole by checkerboard microtiter test; format: functional; outline: as §1
[21] = tested on: Cryptococcus neoformans; assay: Ratio of compound MIC for Cryptococcus neoformans CN31 in presence of amphotericin B to compound MIC for Cryptococcus neoformans CN31 in absence of amphotericin B by checkerboard microtiter test; format: functional; outline: as §1
[22] = tested on: Cryptococcus neoformans; assay: Ratio of compound MIC for Cryptococcus neoformans 96806 in presence of amphotericin B to compound MIC for Cryptococcus neoformans 96806 in absence of amphotericin B by checkerboard microtiter test; format: functional; outline: as §1
[23] = tested on: Cryptococcus neoformans; assay: Ratio of compound MIC for Cryptococcus neoformans ATCC 24067 in presence of fluconazole to compound MIC for Cryptococcus neoformans ATCC 24067 in absence of fluconazole by checkerboard microtiter test; format: functional; outline: as §1
[24] = tested on: Cryptococcus neoformans; assay: Antifungal activity against Cryptococcus neoformans F10 assessed as reduction in cell viability at 3.9 uM after 6 to 72 hrs by MTT assay; format: functional
[25] = tested on: Cryptococcus gattii species complex; assay: Antifungal activity against Cryptococcus gattii 547/OTTI-97-PI-10 assessed as reduction in cell viability at 3.9 uM after 6 to 72 hrs by MTT assay; format: functional, Cryptococcus bacillisporus
[26] = tested on: Cryptococcus gattii species complex; assay: Antifungal activity against Cryptococcus gattii 23/10993 assessed as reduction in cell viability at 3.9 uM after 6 to 72 hrs by MTT assay; format: functional, Cryptococcus bacillisporus
[27] = tested on: Cryptococcus gattii species complex; assay: Antifungal activity against Cryptococcus gattii L24/01 assessed as reduction in cell viability at 3.9 uM after 6 to 72 hrs by MTT assay; format: functional, Cryptococcus bacillisporus
[28] = tested on: Cryptococcus neoformans; assay: Antifungal activity against Cryptococcus neoformans WP assessed as reduction in cell viability at 3.9 uM after 6 to 72 hrs by MTT assay; format: functional
[29] = tested on: Cryptococcus neoformans; assay: Antifungal activity against Cryptococcus neoformans 5396 assessed as reduction in cell viability at 3.9 uM after 6 to 72 hrs by MTT assay; format: functional
[30] = tested on: Cryptococcus gattii species complex; assay: Antifungal activity against Cryptococcus gattii 1913ER assessed as reduction in cell viability at 3.9 uM after 6 to 72 hrs by MTT assay; format: functional, Cryptococcus bacillisporus
[31] = tested on: Cryptococcus neoformans; assay: Antifungal activity against Cryptococcus neoformans ATCC 62066 assessed as reduction in cell viability at 3.9 uM after 6 to 72 hrs by MTT assay; format: functional
[32] = tested on: Cryptococcus neoformans; assay: Antifungal activity against Cryptococcus neoformans 96806 assessed as reduction in cell viability at 3.9 uM after 6 to 72 hrs by MTT assay; format: functional

COc1ccc(-c2csc(N/N=C(\C)CCO)n2)cc1
fractional inhibitory concentration index (FICI) [1]: 4.38
Activity [2]: 90%
fractional inhibitory concentration index (FICI) [3]: 3.31
fractional inhibitory concentration index (FICI) [4]: 2.1
fractional inhibitory concentration index (FICI) [5]: 9.38
fractional inhibitory concentration index (FICI) [6]: 2.58
fractional inhibitory concentration index (FICI) [7]: 2.58
fractional inhibitory concentration index (FICI) [8]: 2.32
fractional inhibitory concentration index (FICI) [9]: 2.78
fractional inhibitory concentration index (FICI) [10]: 1.58
Activity [11]: 90%
selectivity ratio [12]: 222
fractional inhibitory concentration index (FICI) [13]: 2.32
fractional inhibitory concentration index (FICI) [14]: 2.67
fractional inhibitory concentration index (FICI) [15]: 3.32
fractional inhibitory concentration index (FICI) [16]: 1.95
fractional inhibitory concentration index (FICI) [17]: 4.33
Activity [18]: inactive
fractional inhibitory concentration index (FICI) [19]: 2.01
fractional inhibitory concentration index (FICI) [20]: 2.3
fractional inhibitory concentration index (FICI) [21]: 4.98
fractional inhibitory concentration index (FICI) [22]: 2.78
fractional inhibitory concentration index (FICI) [23]: 1.92

OC(Cn1cncn1)(Cn1cncn1)c1ccc(F)cc1F [FLUCONAZOLE]
selectivity ratio [12]: 7.87
Activity [18]: Active

C[C@@H]1[C@H](O)[C@@H](C)/C=C/C=C/C=C/C=C/C=C/C=C/C=C/[C@H](O[C@@H]2O[C@H](C)[C@@H](O)[C@H](N)[C@@H]2O)C[C@@H]2O[C@](O)(C[C@@H](O)C[C@@H](O)[C@H](O)CC[C@@H](O)C[C@@H](O)CC(=O)O[C@H]1C)C[C@H](O)[C@H]2C(=O)O [AMPHOTERICIN B]
Activity [18]: inactive

C(=N\Nc1nc(-c2ccccc2)cs1)/C1CCCCC1
fractional inhibitory concentration index (FICI) [1]: 3.97
Activity [2]: 90%
fractional inhibitory concentration index (FICI) [3]: 4.47
fractional inhibitory concentration index (FICI) [4]: 4.24
fractional inhibitory concentration index (FICI) [5]: 3.97
fractional inhibitory concentration index (FICI) [6]: 1.38
fractional inhibitory concentration index (FICI) [7]: 2.47
fractional inhibitory concentration index (FICI) [8]: 2.47
fractional inhibitory concentration index (FICI) [9]: 1.34
fractional inhibitory concentration index (FICI) [10]: 1.47
Activity [11]: 90%
fractional inhibitory concentration index (FICI) [13]: 1.72
fractional inhibitory concentration index (FICI) [14]: 2.58
fractional inhibitory concentration index (FICI) [15]: 2.47
fractional inhibitory concentration index (FICI) [16]: 2.47
fractional inhibitory concentration index (FICI) [17]: 4.47
fractional inhibitory concentration index (FICI) [19]: 1.76
fractional inhibitory concentration index (FICI) [20]: 2.04
fractional inhibitory concentration index (FICI) [21]: 2.47
fractional inhibitory concentration index (FICI) [22]: 2.67
fractional inhibitory concentration index (FICI) [23]: 3.59

COc1ccc(-c2csc(N/N=C/C3CCCCC3)n2)cc1
Activity [24]: 80%
fractional inhibitory concentration index (FICI) [1]: 2.58
Activity [25]: 80%
Activity [26]: 80%
fractional inhibitory concentration index (FICI) [3]: 3.46
fractional inhibitory concentration index (FICI) [4]: 4.59
Activity [27]: 80%
fractional inhibitory concentration index (FICI) [5]: 1.58
Activity [28]: 80%
fractional inhibitory concentration index (FICI) [6]: 1.75
fractional inhibitory concentration index (FICI) [7]: 2.58
fractional inhibitory concentration index (FICI) [8]: 1.19
fractional inhibitory concentration index (FICI) [9]: 2.18
fractional inhibitory concentration index (FICI) [10]: 2.16
Activity [29]: 80%
selectivity ratio [12]: 25.6
fractional inhibitory concentration index (FICI) [13]: 4.38
fractional inhibitory concentration index (FICI) [14]: 2.78
fractional inhibitory concentration index (FICI) [15]: 6.79
Activity [30]: 80%
fractional inhibitory concentration index (FICI) [16]: 2.28
fractional inhibitory concentration index (FICI) [17]: 2.46
fractional inhibitory concentration index (FICI) [19]: 1.01
Activity [31]: 80%
fractional inhibitory concentration index (FICI) [20]: 3.58
Activity [32]: 80%
fractional inhibitory concentration index (FICI) [21]: 2.78
fractional inhibitory concentration index (FICI) [22]: 1.46
fractional inhibitory concentration index (FICI) [23]: 3.97

c1ccc(-c2csc(NN=C3CCCC3)n2)cc1
Activity [24]: 80%
fractional inhibitory concentration index (FICI) [1]: 2.71
Activity [25]: 80%
Activity [26]: 80%
fractional inhibitory concentration index (FICI) [3]: 5.96
fractional inhibitory concentration index (FICI) [4]: 4.46
Activity [27]: 80%
fractional inhibitory concentration index (FICI) [5]: 1.46
Activity [28]: 80%
fractional inhibitory concentration index (FICI) [6]: 2.46
fractional inhibitory concentration index (FICI) [7]: 3.06
fractional inhibitory concentration index (FICI) [8]: 1.59
fractional inhibitory concentration index (FICI) [9]: 2.66
fractional inhibitory concentration index (FICI) [10]: 2.66
Activity [29]: 80%
fractional inhibitory concentration index (FICI) [13]: 3.45
fractional inhibitory concentration index (FICI) [14]: 2.66
fractional inhibitory concentration index (FICI) [15]: 6.46
Activity [30]: 80%
fractional inhibitory concentration index (FICI) [16]: 1.84
fractional inhibitory concentration index (FICI) [17]: 1.98
fractional inhibitory concentration index (FICI) [19]: 1.01
Activity [31]: 80%
fractional inhibitory concentration index (FICI) [20]: 2.46
Activity [32]: 80%
fractional inhibitory concentration index (FICI) [21]: 2.66
fractional inhibitory concentration index (FICI) [22]: 2.46
fractional inhibitory concentration index (FICI) [23]: 4.46
